Source: PMC6226116 (Clinical and Translational Science, 2018)
Where two headings read alike, the source gives them in different places.

Assays:
[1] = Cyclosporine and tacrolimus trough concentrations before the third dose; assay type: in vivo, human; conditions: tacrolimus 5 mg oral once daily, predose on day 3
Procedure, shortened: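 Healthy adult male volunteers (n=12) took each test compound orally once daily for 3 days in separate treatment periods (100 mg as soft gelatin capsules; 5 mg). They fasted from 10 h before to 2 h after dosing and avoided CYP-affecting medications. Blood was drawn immediately before the day-3 dose, processed by a certified clinical laboratory, and plasma concentrations were measured by validated LC-MS/MS.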

[2] = with tacrolimus; cited from earlier work
[3] = co‐administration of cyclosporine; cited from earlier work
P‐gp = conditions: LLC‐PK1‐P‐gp cell monolayers; cited from earlier work
[4] = cited from earlier work
[5] = assay type: in vivo, human
[6] = cited from earlier work; remark: listed apart in the source
[7] = co‐administration with ketoconazole, humans
[8] = both, human, plasma, oral, 100 mg
[9] = in the presence of cyclosporine vs apixaban alone
[10] = in the presence of tacrolimus vs apixaban alone

C=CC[C@@H]1/C=C(\C)C[C@H](C)C[C@H](OC)[C@H]2O[C@@](O)(C(=O)C(=O)N3CCCC[C@H]3C(=O)O[C@H](/C(C)=C/[C@@H]3CC[C@@H](O)[C@H](OC)C3)[C@H](C)[C@@H](O)CC1=O)[C@H](C)C[C@@H]2OC [tacrolimus]
trough concentration, mean (SD) [1]: 3.8 (2.3) ng/mL

CC(C)c1c(C(=O)Nc2ccccc2)c(-c2ccccc2)c(-c2ccc(F)cc2)n1CC[C@@H](O)C[C@@H](O)CC(=O)O [atorvastatin]
impact on atorvastatin pharmacokinetics [2]: no impact

COc1cc2c(c(OC)c1OC)-c1ccc(OC)c(=O)cc1[C@@H](NC(C)=O)CC2 [colchicine]
increase in colchicine AUC(0–∞) [3]: 215%
increase in colchicine C max [3]: 224%

CC(=O)N1CCN(c2ccc(OCC3COC(Cn4ccnc4)(c4ccc(Cl)cc4Cl)O3)cc2)CC1 (stereo not shown) [ketoconazole]
inhibition of apixaban efflux (P‐gp): extensively inhibited

COc1ccc(-n2nc(C(N)=O)c3c2C(=O)N(c2ccc(N4CCCCC4=O)cc2)CC3)cc1 [Apixaban]
increase in apixaban AUC ([4]; administration with diltiazem): 1.4 fold
increase in apixaban C max ([4]; administration with diltiazem): 1.3 fold
increase in apixaban AUC [4, 7]: twofold
increase in apixaban C max [4, 7]: 1.6 fold
CL/F ([5]; apixaban 10 mg oral alone, arithmetic mean (SD) [minimum, maximum]): 5.8 L/h
T max ([5]; apixaban with tacrolimus 5 mg daily for 3 days, median [minimum, maximum]): 2.5 [1, 4] h
Vd/F [5, 8]: 45 L
half-life [5, 8]: 6.8 h
Tmax ([5]; both, human, plasma, po, 10 mg): 2.5 h
Vd/F ([5]; both, human, plasma, po, 10 mg): 89 L
half-life ([5]; both, human, plasma, po, 10 mg): 12.1 h
GMR for apixaban AUC(0–tlast) [5, 9]: 120%
GMR for apixaban AUC(0–∞) [5, 9]: 119%
GMR for apixaban C max [5, 9]: 143%
GMR for apixaban AUC(0–tlast) [5, 10]: 78%
GMR for apixaban AUC(0–∞) [5, 10]: 77%
GMR for apixaban C max [5, 10]: 87%
increase in apixaban exposure ([5]; with cyclosporine co-administration): 20%
decrease in apixaban exposure ([5]; with tacrolimus co-administration): 22%

COc1ccc2c(O[C@@H]3C[C@H]4C(=O)N[C@]5(C(=O)NS(=O)(=O)C6CC6)C[C@H]5/C=C\CCCCN(C)C(=O)[C@@H]4C3)cc(-c3nc(C(C)C)cs3)nc2c1C [simeprevir]
increase in AUC(0‐24) of simeprevir ([6]; with cyclosporine): 5.8 fold
increase in C max of simeprevir ([6]; with cyclosporine): 4.7 fold
increase in AUC(0‐24) of simeprevir ([6]; with tacrolimus): 85%
increase in Cmax of simeprevir ([6]; with tacrolimus): 79%
